Only some compounds are listed: those with a hit (about 4.6% of all), similar ones and a draw of the others.
TAAR1 antag: human TAAR1 antagonism | Q96RJ0 | CHO RD-HGA16 TAAR1, Fluo-8 calcium fluorescence, antagonist | inhibition, % at 3 µM | hit rate 1.5% among 360,000 | AID 624466;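 active = inhibition above a per-plate cutoff, the mean inhibition of test compounds on that plate plus 3 SD, cut at about 49% in these data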;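 note: 0% = DMSO plus EC80 beta-PEA response and 100% = DMSO alone without agonist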
Target sequence (Q96RJ0 whole entry, looked up): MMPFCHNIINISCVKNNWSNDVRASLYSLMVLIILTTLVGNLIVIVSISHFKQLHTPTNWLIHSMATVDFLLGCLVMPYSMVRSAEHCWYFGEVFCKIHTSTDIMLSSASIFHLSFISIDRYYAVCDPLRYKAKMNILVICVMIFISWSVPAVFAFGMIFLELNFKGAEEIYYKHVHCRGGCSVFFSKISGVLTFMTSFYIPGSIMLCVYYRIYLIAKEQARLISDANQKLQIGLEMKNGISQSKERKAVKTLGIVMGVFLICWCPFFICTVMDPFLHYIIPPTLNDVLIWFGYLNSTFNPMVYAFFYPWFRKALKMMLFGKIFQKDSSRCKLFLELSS
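Assay system: RD-HGA16 CHO cells with stable hTAAR1 and Gα16 / Reagent: EC80 β-phenethylamine stimulus / Doses: 3 µM, single point / Timing: dye loading 75 min at 37 °C, then 30 min room temperature / Measured by: Fluo-8 intracellular calcium dye fluorescence, real-time kinetic reads / Controls: vehicle wells and EC80 agonist wells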
OX1R antag-1: antagonists of human orexin 1 receptor; O43613; inhibition, % at 5 µM; AID 434989; hit rate 0.43% among 330,000; CHO/OX1R cells, Fluo-8 calcium fluorescence, orexin A;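 active = inhibition above its plate's threshold, mean inhibition of all tested compounds on the plate plus 3 SD, cut at about 37% in these data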;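 note: 0% = orexin A challenge wells and 100% = SB-334867-A antagonist wells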
Target sequence (O43613 whole entry, looked up): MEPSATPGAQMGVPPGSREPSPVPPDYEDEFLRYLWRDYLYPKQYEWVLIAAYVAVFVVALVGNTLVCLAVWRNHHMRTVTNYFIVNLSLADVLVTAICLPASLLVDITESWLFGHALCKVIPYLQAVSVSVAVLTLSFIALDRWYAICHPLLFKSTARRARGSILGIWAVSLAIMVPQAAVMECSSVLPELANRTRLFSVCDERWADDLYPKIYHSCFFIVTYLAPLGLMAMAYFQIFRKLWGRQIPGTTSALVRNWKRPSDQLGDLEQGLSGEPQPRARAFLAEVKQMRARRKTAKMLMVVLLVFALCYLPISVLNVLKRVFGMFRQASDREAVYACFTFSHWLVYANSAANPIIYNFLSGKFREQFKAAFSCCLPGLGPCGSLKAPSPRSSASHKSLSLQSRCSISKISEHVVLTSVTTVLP
TAAR1 agonist: agonists of human TAAR1; CHO RD-HGA16 TAAR1, Fluo-8 calcium fluorescence; vehicle wells 0%, saturating PEA agonist 100%; activation, % at 3 µM; hit rate 0.99% among 360,000; AID 624467;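 active = activation above the mean activation of all test compounds in the run plus 3 SD, cut at about 38% in these data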
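test system = CHO RD-HGA16 cells carrying human TAAR1 plus Gα16 | schedule = 17-24 h seeding, 75 min 37 °C dye, 30 min RT | compound dosing = 3 µM single concentration | control set = DMSO and PEA EC100 | replicates = n 1 | signal = Fluo-8 fluorescence, 5 s baseline then 140 s kinetic read | measure = percent activation vs PEA EC100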
CHO parental Ca: counter-screen for OX1R antagonists: effect in parental CHO cells; parental CHO-K1, ATP-induced calcium, Fluo-8 fluorescence; inhibition, % at 5.6 µM; hit rate 0.63% among 330,000; AID 463079;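 active = inhibition above that plate's mean sample inhibition plus 3 SD, cut at about 26% in these data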;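 note: 0% = ATP-challenged DMSO wells and 100% = DMSO wells without ATP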
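material = parental CHO cells | also added = ATP as calcium-mobilizing challenge | dosing = single point at 5.6 µM | detection = intracellular calcium via Fluo-8 no-wash fluorescent dye | read-out = % inhibition | benchmarks = low control ATP plus DMSO, high control DMSO only | repeats = one well per compound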
GPR7 antag: blocks human GPR7 receptor signaling; P48145; inhibition, % at 4.4 µM; GPR7-expressing cells, fluorescence antagonist assay; AID 1861; hit rate 1.1% among 290,000; in the data active = inhibition above about 16%, passing the limit was not always enough;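 note: cells stimulated with the agonist NPW; 0% = agonist with vehicle and 100% = vehicle without agonist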
OX1R antag-2: blocks the human orexin 1 receptor; O43613; OX1R-expressing cells, FRET antagonist read-out; inhibition, % at 6.6 µM; hit rate 1.8% among 330,000; AID 485270; in the data active = inhibition mostly above about 38%, no sharp cut-off; inactive = mostly below about 40%;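 note: 0% = agonist challenge alone and 100% = reference antagonist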
OX1R Fluo8 conf: confirmation of human orexin 1 receptor antagonists | AID 492963 | hit rate 38% among 1,100 | inhibition, % at 5 µM | CHO/OX1R cells, orexin A calcium Fluo-8 fluorescence | shares compounds with OX1R antag-1; in the data active = inhibition above about 29%;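 note: 0% = agonist challenge alone and 100% = reference antagonist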
CHO Ca counter: signal in parental CHO cells, OX1R antagonist counter-screen. shares compounds with OX1R antag-1. parental CHO-K1, ATP-induced calcium, Fluo-8 fluorescence. inhibition, % at 5.6 µM. hit rate 9.3% among 1,100. AID 492965;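 active = inhibition above a per-plate limit, the mean inhibition of that plate's test compounds plus 3 SD, cut at about 25% in these data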;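 note: 0% = ATP challenge with DMSO and 100% = DMSO without ATP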
* marks the source's active call; other numbers are inactive results; · = no result given.

SMILES	TAAR1 antag	OX1R antag-1	TAAR1 agonist	CHO parental Ca	GPR7 antag	OX1R antag-2	OX1R Fluo8 conf	CHO Ca counter
O=C1OC(c2ccc3c(c2)OCO3)=N/C1=C\c1ccc(C(=O)O)cc1	6.6	3.5	-0.9	2.0	-10.9	0.1	·	·
COc1cc(CNC2CCCCCC2)cc(OC)c1O	-2.1	3.0	4.2	-0.1	-13.4	8.1	·	·
O=C(NCCc1ccccc1)C1CCN(C(=O)N2CCOc3ccccc32)CC1	-15.4	-12.8	17.6	-6.7	4.1	7.3	·	·
CNC(=S)N1CCN(c2ccc([N+](=O)[O-])cc2)CC1	5.6	0.1	6.0	4.3	2.7	25.9	·	·
CC(=O)NC(NC(=S)Nc1ccc(N=Nc2ccccc2)cc1)C(Cl)(Cl)Cl (configuration not stated)	13.0	37.3	18.6	22.8	-8.4	5.3	41.3*	15.2
O=Cc1c(Cl)nc2ccccn12	-3.7	-12.2	8.4	-3.9	-7.3	14.4	·	·
Cc1csc2c(N3CCN(C(=S)Nc4ccc(C(F)(F)F)cc4)CC3)ncnc12	38.1	37.1	46.8*	9.8	-1.4	25.3	22.5	64.3*
Cc1cc(C(=O)NC2CCCc3ccccc32)ccc1[N+](=O)[O-] (configuration not stated)	10.3	-27.2	-4.8	-9.3	2.7	20.4	·	·
CC1CN(S(=O)(=O)c2ccc(NC(=O)c3cc(-c4ccccc4O)n[nH]3)cc2)CC(C)O1 (configuration not stated)	42.2	5.0	16.0	-4.3	-17.3	9.3	·	·
O=C(COC(=O)C12CC3CC(CC(Br)(C3)C1)C2)Nc1cccc(S(=O)(=O)N2CCOCC2)c1	31.9	47.5*	11.1	9.8	·	14.0	32.0*	6.4
COc1nc(N(c2ccccc2)c2ccccc2)nc(-n2ccnc2)n1	46.6	45.5*	13.3	11.0	14.2	73.2	43.1*	1.6
Cc1c(C)n(CC(O)CN2CCCCCC2)c2ccccc12 (configuration not stated)	-2.2	-33.0	-0.2	-2.3	-0.9	6.5	·	·
CCCOP(=O)(c1ccc(N(C)C)cc1)C(O)c1cc(OC)ccc1OC (configuration not stated)	-16.3	-8.3	2.8	-2.5	-16.0	28.9	·	·
CCO[C@H]1OC(C(=O)N2CCN(Cc3ccc4c(c3)OCO4)CC2)=C[C@@H](C2CCCCC2)[C@@H]1CCCO	14.7	-31.2	0.8	-28.0	-10.2	13.5	·	·
COc1cc(/C=C/C(=O)OCC(=O)N2CCCc3ccccc32)ccc1O	21.7	-15.7	5.1	-16.3	·	18.6	·	·
CC(C)(C)N(NC(=O)Nc1ccc(Cl)c(Cl)c1)C(=O)c1ccccc1	14.6	72.6*	20.8	29.3	0.9	20.2	7.6	9.7
O=[N+]([O-])c1ccc(Nc2ccc3ccccc3c2)nc1	24.8	45.5*	-2.5	0.2	1.2	35.2	22.4	4.2
COc1cc(/C=C/C(O)=C/C(=O)/C=C/c2ccc(O)cc2)ccc1O	81.0*	47.8	45.1*	24.6	·	4.4	18.0	18.2
CCOC(=O)c1c(S(=O)(=O)N(C)Cc2ccccc2)c(C)n(C)c1C	-9.5	7.9	-0.5	-5.1	-4.2	12.7	·	·
CC(=O)N1CC(C)Sc2ccc(S(=O)(=O)NCCc3ccc(C)cc3)cc21 (configuration not stated)	-15.2	-17.6	10.4	-4.4	0.2	47.3	·	·
O=C(Nc1cccc(F)c1)Nc1c[nH]c(=O)[nH]c1=O	-5.0	-4.1	-0.3	-5.8	-9.9	-1.7	·	·
C[C@@H]1CN([C@H](C)CO)C(=O)CCCn2cc(nn2)CO[C@H]1CN(C)C(=O)Oc1ccccc1	-12.6	·	4.0	·	·	·	·	·
Clc1cccc(CNc2nnnn2-c2ccccc2)c1	31.3	45.5*	9.9	23.6	7.0	64.7	16.5	10.4
Cc1ccnc(NC(=O)c2cc(S(=O)(=O)N3CCCCC3)ccc2Cl)c1	5.3	-44.0	11.9	-13.1	-12.9	21.6	·	·
CC(C)OC(=O)c1ccc(N2CCN(c3ccccc3F)CC2)nc1	18.2	-18.6	21.7	-19.0	10.1	10.7	·	·
SMILES	TAAR1 antag	OX1R antag-1	TAAR1 agonist	CHO parental Ca	GPR7 antag	OX1R antag-2	OX1R Fluo8 conf	CHO Ca counter
CC(C)(C)c1ccccc1OCC(=O)Nc1ccccc1C(=O)NCc1cccnc1	58.1*	42.5*	14.4	15.7	-0.9	28.5	8.2	-14.7
Cn1cnnc1SCC(=O)Nc1nc(-c2ccccc2)cs1	8.6	42.3*	5.1	-11.0	3.3	45.4	31.7*	1.7
CC(C)[C@H](NC(=O)c1ccco1)C(=O)OCc1cc(=O)n2c(n1)sc1ccccc12	45.2	-25.6	10.6	-14.2	-12.8	8.1	·	·
O=C(OC1CCCCC1)c1cc2ccccc2oc1=O	3.2	-13.8	5.8	-10.3	0.7	12.8	·	·
CC(=O)Nc1ccc(C2=NNC(=Nc3cccc(S(=O)(=O)N(C)C)c3)SC2)cc1	·	34.2*	·	-8.6	0.0	14.4	38.0*	-2.7
Cc1ccc(N(C(=O)Cn2nnc3ccccc32)C(C(=O)NC2CCCCC2)c2cn(C)nc2C)cc1 (configuration not stated)	3.8	-31.1	0.5	-7.5	-7.2	1.4	·	·
NS(=O)(=O)c1ccc(CCNC(=O)COC(=O)CCc2c[nH]c3ccccc23)cc1	-6.0	32.5	16.7	-9.3	·	12.3	14.6	-8.3
C#CCn1c(=NC(=O)CN2C(=O)CCC2=O)sc2cccc(OC)c21	2.6	-21.5	0.5	-14.0	-7.2	7.7	·	·
COc1ccccc1OCCNc1cc(N2CCCCC2)ccc1[N+](=O)[O-]	34.4	-14.5	-0.5	20.9	-2.2	20.8	·	·
CC(C)C(NC(=S)NCc1ccccc1)C(=O)O (configuration not stated)	-4.7	31.1	0.5	-8.0	-5.3	15.5	-2.3	10.9
C/C(CC(=O)c1ccccc1)=N\NC(=O)CC#N	2.8	-6.2	-0.5	-3.0	-1.3	11.0	·	·
CC(NCC(=O)Nc1cc(S(=O)(=O)N2CCCCCC2)ccc1Cl)c1ccccc1 (configuration not stated)	13.3	27.3	3.1	21.5	-21.8	23.8	27.9	26.1*
O=C(N/N=C/c1ccccn1)c1cc(-c2ccc(Br)cc2)nc2ccccc12	5.9	50.0*	-0.3	20.2	-11.8	24.0	39.8*	23.0
CN(C(=O)c1cccc(NC(=O)Cc2ccc([N+](=O)[O-])cc2)c1)C1CC1	2.9	0.4	7.2	-14.7	·	9.8	·	·
CCOC(=O)c1csc(Nc2nc3ccc(F)cc3s2)n1	41.0	38.9	21.1	26.9	-14.7	14.7	27.0	25.9*
